According to ChEMBL document CHEMBL4043093, “2-Oxo-3, 4-dihydropyrimido[4, 5-d]pyrimidinyl derivatives as new irreversible pan fibroblast growth factor receptor (FGFR) inhibitors” (Eur J Med Chem, 2017):

Tests used:
[1] = target: Casein kinase II subunit alpha' (Homo sapiens) (UniProt P19784); test: Inhibition of wild-type human full length CSNK2A2 (M1 to R350 residues) expressed in HEK293 cells assessed as residual activity at 1000 nM after 30 mins by Kinomescan method relative to control; type: cell-based
How it was run: (§1)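 Single-point screen at a fixed 1 µM, run within a 456-kinase DiscoveRx KINOMEscan panel. Each kinase's read-out is Percent Control, i.e. signal relative to a control without compound. Hits were scored by a Percent Control < 35 cut-off, and an S(35) selectivity score was calculated across the non-mutant kinases.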

[2] = target: Phosphatidylinositol 4-phosphate 5-kinase type-1 gamma (Homo sapiens) (UniProt O60331); test: Inhibition of wild-type human partial length PIP5K1C (M1 to T668 residues) expressed in HEK293 cells assessed as residual activity at 1000 nM after 30 mins by Kinomescan method relative to control; type: cell-based
[3] = target: 3-phosphoinositide-dependent protein kinase 1 (Homo sapiens) (UniProt O15530); test: Inhibition of wild-type human full length PDPK1 (M1 to Q556 residues) expressed in Escherichia coli BL21 assessed as residual activity at 1000 nM after 30 mins by Kinomescan method relative to control
How it was run: (§2)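 Single-concentration screen at 1 µM across a 456-kinase KINOMEscan panel. The read-out is Percent Control for each kinase.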

[4] = target: NUAK family SNF1-like kinase 1 (Homo sapiens) (UniProt O60285); test: Inhibition of wild-type human partial length ARK5 (E25 to I332 residues) expressed in Escherichia coli BL21 assessed as residual activity at 1000 nM after 30 mins by Kinomescan method relative to control
[5] = target: Hepatocyte growth factor receptor (Homo sapiens) (UniProt P08581); test: Inhibition of wild-type human partial length MET (D1010 to S1367 residues) expressed in Escherichia coli BL21 assessed as residual activity at 1000 nM after 30 mins by Kinomescan method relative to control
[6] = target: Calcium/calmodulin-dependent protein kinase kinase 2 (Homo sapiens) (UniProt Q96RR4); test: Inhibition of wild-type human partial length CAMKK2 (D65 to V471 residues) expressed in Escherichia coli BL21 assessed as residual activity at 1000 nM after 30 mins by Kinomescan method relative to control
[7] = target: Serine/threonine-protein kinase TAO2 (Homo sapiens) (UniProt Q9UL54); test: Inhibition of wild-type human partial length TAOK2 (M1 to A320 residues) expressed in HEK293 cells assessed as residual activity at 1000 nM after 30 mins by Kinomescan method relative to control; type: cell-based
[8] = target: Serine/threonine-protein kinase D3 (Homo sapiens) (UniProt O94806); test: Inhibition of wild-type human partial length PRKD3 (S543 to E863 residues) expressed in Escherichia coli BL21 assessed as residual activity at 1000 nM after 30 mins by Kinomescan method relative to control
[9] = target: Serine/threonine-protein kinase OSR1 (Homo sapiens) (UniProt O95747); test: Inhibition of wild-type human full length OSR1 (M1 to S527 residues) expressed in HEK293 cells assessed as residual activity at 1000 nM after 30 mins by Kinomescan method relative to control; type: cell-based; how it was run: as §2
NCI-H520 = test: Antiproliferative activity against human FGFR1-amplified NCI-H520 cells after 7 days by SRB assay; conditions: NCI-H520, 168 h
[10] = target: SRSF protein kinase 3 (Homo sapiens) (UniProt Q9UPE1); test: Inhibition of wild-type human partial length SRPK3 (P41 to P567 residues) expressed in Escherichia coli BL21 assessed as residual activity at 1000 nM after 30 mins by Kinomescan method relative to control
[11] = system: Mast/stem cell growth factor receptor Kit (Homo sapiens), P10721 [A829P]; test: Inhibition of human partial length KIT A829P mutant (I571 to D952 residues) expressed in HEK293 cells assessed as residual activity at 1000 nM after 30 mins by Kinomescan method relative to control; type: cell-based
How it was run: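 KINOMEscan binding panel of 456 kinases, with the test compound at a single concentration of 1 µM. Read-out is Percent Control.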

[12] = target: Serine/threonine-protein kinase PAK 3 (Homo sapiens) (UniProt O75914); test: Inhibition of wild-type human full length PAK3 (M1 to R544 residues) expressed in Escherichia coli BL21 assessed as residual activity at 1000 nM after 30 mins by Kinomescan method relative to control; how it was run: as §2
[13] = target: Tyrosine-protein kinase ABL2 (Homo sapiens) (UniProt P42684); test: Inhibition of wild-type human ABL2 (A248 to G542 residues) expressed in Escherichia coli BL21 assessed as residual activity at 1000 nM after 30 mins by Kinomescan method relative to control; how it was run: as §1
[14] = target: Dual specificity protein kinase TTK (Homo sapiens) (UniProt P33981); test: Inhibition of wild-type human partial length TTK (N505 to V798 residues) expressed in Escherichia coli BL21 assessed as residual activity at 1000 nM after 30 mins by Kinomescan method relative to control
[15] = target: TGF-beta receptor type-1 (Homo sapiens) (UniProt P36897); test: Inhibition of wild-type human partial length TGFBR1 (D179 to M503 residues) expressed in Escherichia coli BL21 assessed as residual activity at 1000 nM after 30 mins by Kinomescan method relative to control
[16] = target: Homeodomain-interacting protein kinase 1 (Homo sapiens) (UniProt Q86Z02); test: Inhibition of wild-type human partial length HIPK1 (M146 to I555 residues) expressed in HEK293 cells assessed as residual activity at 1000 nM after 30 mins by Kinomescan method relative to control; type: cell-based
[17] = target: Misshapen-like kinase 1 (Homo sapiens) (UniProt Q8N4C8); test: Inhibition of wild-type human partial length MINK (M1 to K312 residues) expressed in HEK293 cells assessed as residual activity at 1000 nM after 30 mins by Kinomescan method relative to control; type: cell-based
[18] = system: Tyrosine-protein kinase ABL1 (Homo sapiens), P00519 [F317I]; test: Inhibition of human phosphorylated ABL1 F317I mutant (S229 to K512 residues) expressed in HEK293 cells assessed as residual activity at 1000 nM after 30 mins by Kinomescan method relative to control; type: cell-based; how it was run: as §1
[19] = target: Fibroblast growth factor receptor 4 (Homo sapiens, UniProt P22455); test: Inhibition of wild-type human partial length FGFR4 (G402 to E713 residues) expressed in Escherichia coli BL21 assessed as residual activity at 1000 nM after 30 mins by Kinomescan method relative to control
[20] = target: Serine/threonine-protein kinase 24 (Homo sapiens) (UniProt Q9Y6E0); test: Inhibition of wild-type human partial length MST3 (A30 to S311 residues) expressed in Escherichia coli BL21 assessed as residual activity at 1000 nM after 30 mins by Kinomescan method relative to control
[21] = target: Serine/threonine-protein kinase PLK1 (Homo sapiens) (UniProt P53350); test: Inhibition of wild-type human partial length PLK1 (A33 to F325 residues) expressed in HEK293 cells assessed as residual activity at 1000 nM after 30 mins by Kinomescan method relative to control; type: cell-based

COc1cc(OC)c(Cl)c(N2Cc3cnc(Nc4ccc(F)cc4)nc3N(C3CCN(C(=O)/C=C/CN(C)C)CC3)C2=O)c1Cl
Activity [1]: 100%
Activity [2]: 92%
Activity [3]: 67%
Activity [4]: 100%
Activity [5]: 96%
Activity [6]: 99%
Activity [7]: 6.2%
Activity [8]: 100%
Activity [9]: 100%
IC50 (NCI-H520): 8.69 nM
Activity [10]: 86%
Activity [11]: 30%
Activity [12]: 99%
Activity [13]: 26%
Activity [14]: 86%
Activity [15]: 95%
Activity [16]: 100%
Activity [17]: 93%
Activity [18]: 99%
Activity [19]: 1%
Activity [20]: 68%
Activity [21]: 100%
